An excerpt weighted towards active compounds, which were near 3% of everything screened.
TAAR1 antagonist – antagonists of human TAAR1 | Q96RJ0 | CHO RD-HGA16 TAAR1, Fluo-8 calcium fluorescence, antagonist | inhibition, % at 3 µM | actives 1.5% (n = 360,000);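 active = inhibition above a per-plate cutoff, the mean inhibition of test compounds on that plate plus 3 SD, cut at about 49% in these data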;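 note: 0% = DMSO plus EC80 beta-PEA response and 100% = DMSO alone without agonist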
Target sequence (Q96RJ0 whole entry, looked up): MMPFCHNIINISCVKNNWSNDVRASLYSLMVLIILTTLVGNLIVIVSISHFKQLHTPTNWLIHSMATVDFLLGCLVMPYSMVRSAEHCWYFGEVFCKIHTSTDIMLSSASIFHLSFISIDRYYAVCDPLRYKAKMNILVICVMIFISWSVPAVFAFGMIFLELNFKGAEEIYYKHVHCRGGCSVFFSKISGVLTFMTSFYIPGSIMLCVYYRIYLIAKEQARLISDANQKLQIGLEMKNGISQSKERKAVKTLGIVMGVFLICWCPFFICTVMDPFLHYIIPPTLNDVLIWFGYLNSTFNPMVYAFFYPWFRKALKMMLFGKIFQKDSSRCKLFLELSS
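System: CHO RD-HGA16 cells bearing hTAAR1. Reagent: EC80 β-phenethylamine stimulus. Schedule: seeding 17-24 h prior, 75-min 37 °C, 30-min RT dye loading. Signal: Fluo-8 intracellular calcium dye fluorescence, real-time kinetic reads. Read-out: % inhibition from peak post-agonist over basal fluorescence ratio. Benchmarks: vehicle wells and EC80 agonist wells. Replicates: n of 1.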
TAAR1 ag – agonists of human TAAR1; Q96RJ0; CHO RD-HGA16 TAAR1, Fluo-8 calcium fluorescence; vehicle wells 0%, saturating PEA agonist 100%; activation, % at 3 µM; actives 0.99% (n = 360,000); AID 624467;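 active = activation above the mean activation of all test compounds in the run plus 3 SD, cut at about 38% in these data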
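Test system: RD-HGA16 (CHO) cells co-expressing Gα16 and hTAAR1 | Doses: Single dose, 3 µM | Schedule: 17-24 h seeding, 75 min 37 °C dye, 30 min RT | Evaluation: % activation from peak over basal fluorescence ratio, DMSO-to-PEA scaled | Technique: Kinetic Fluo-8 calcium fluorescence | Benchmarks: Low control DMSO, high control PEA (EC100)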
CHRM4 PAM – CHRM4 positive allosteric modulation | activation, % at 3 µM | actives 0.4% (n = 360,000) | CHO-K1 hM4/Gqi5, Fluo-8 calcium fluorescence, ACh EC20; 0% = ACh EC20, 100% = maximal ACh | P08173;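 active = activation above its plate's cutoff, the mean activation of sample wells plus 3 SD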
CHRM4 antagonist – CHRM4 antagonism in calcium assay. P08173. CHO-hM4 cells, ACh EC80, Fluo-8 calcium fluorescence. inhibition, % at 3 µM. actives 0.73% (n = 360,000);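 active = inhibition above its plate's cutoff, the mean inhibition of sample wells plus 3 SD, cut at about 27% in these data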;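 note: 0% = acetylcholine EC80 with DMSO and 100% = DMSO without agonist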
M4 ag – CHRM4 agonism in calcium assay; P08173; CHO-K1 hM4/Gqi5, Fluo-8 calcium fluorescence; vehicle 0%, full acetylcholine response 100%; activation, % at 3 µM; actives 0.14% (n = 360,000); AID 624127;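 active = activation above the run mean over all test wells plus 3 SD, cut at about 32% in these data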;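 note: peak over basal fluorescence ratio per well then scaled between controls; 0% = DMSO wells and 100% = acetylcholine at EC100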
* = called active by the depositor; nt = not tested or not shown.

SMILES	TAAR1 antagonist	TAAR1 ag	CHRM4 PAM	CHRM4 antagonist	M4 ag
COc1cccc(-c2cnc3c(NC(C)=O)cc(-c4cccc(C(=O)NCCN(C)C)c4)cn23)c1	5.1	0.0	1.9	0.9	0.8
CCOC(=O)c1cccc(NC(=O)COc2nsnc2N2CCOCC2)c1	49.6*	13.0	-14.1	-5.4	23.7
C[C@@H]1CN([C@H](C)CO)C(=O)c2cc(Br)cnc2O[C@H]1CN(C)Cc1ccccc1F	12.2	1.1	nt	nt	nt
O=C(Cc1ccc(-c2ccccc2)cc1)NCCN1CCOCC1	-3.7	2.2	19.1*	-0.4	4.4
Cc1ccc(N(CC(=O)Nc2ccccc2C(=O)NCc2ccco2)S(=O)(=O)c2ccccc2)cc1C	13.5	2.1	6.1	3.1	3.8
O=C(N[C@H](C(=O)N1CCC[C@H]1C(=O)NCc1ccccc1)c1ccccc1)c1ccc(Cl)c(Cl)c1	-2.8	-1.2	nt	nt	nt
CCn1c2c(n(C(C)=O)c1=O)C=C(C(=O)N1CCCC1)C(C)C(c1ccccc1)=C2 (configuration not stated)	20.6	7.7	nt	nt	nt
CC(c1ccon1)N(C)C(=O)c1cccc(OC2CCN(S(C)(=O)=O)CC2)c1 (configuration not stated)	-14.1	3.0	-0.4	-0.5	2.1
CCOc1ccccc1-c1cnc(NC)cn1	-18.8	2.6	-1.4	-4.4	0.0
CCOC(=O)CC1(O)CSc2nc(N)cc(=O)n21 (configuration not stated)	-22.4	2.5	nt	nt	nt
Cc1nc(N)nc(N/N=C/c2ccccc2)n1	-3.3	3.0	11.5	1.0	0.6
C=CCN=C1NC(c2ccc(F)cc2)C(C(=O)OC)=C(C)N1C (configuration not stated)	-5.6	4.1	nt	nt	nt
Cc1nc2ccn(Cc3ccccc3)c(=O)c2cc1C(=O)N1CCN(c2ccccc2)CC1	-9.2	2.4	13.9*	-5.5	0.9
CC(=O)c1cccc(NC(=O)c2ccc(-c3c(C)noc3C)c3ccoc23)c1	64.2*	11.1	-9.3	3.7	15.2
OCCN(CCO)CC(O)CN1c2ccccc2Sc2ccccc21 (configuration not stated)	nt	nt	-6.7	15.8	1.5
COc1ccc(-c2cc(C(F)(F)F)c(C#N)c(SCC(=O)Nc3nc(C)co3)n2)cc1	nt	nt	8.4	1.9	1.1
COc1ccc(/C=C2/C(=O)N(c3c(F)c(F)c(F)c(F)c3F)N=C2C)cc1	27.5	42.1*	-0.3	10.6	0.6
Nc1cc(OC(=O)c2cccs2)nn1S(=O)(=O)c1ccccc1	18.4	39.7*	4.6	-6.7	0.9
COCCN(C(=O)COC(=O)c1cccnc1SC)c1c(N)n(Cc2ccccc2)c(=O)[nH]c1=O	-21.6	1.4	22.0*	-12.9	1.0
CNC(C)C(=O)NC(C(=O)N1CCCC1C(=O)Nc1ccc2ncccc2c1)C(C)C (configuration not stated)	6.1	0.2	28.9*	-14.3	-0.5
C=C(C)CSc1nnc(-c2cc(OC)c(OC)c(OC)c2)n1N	12.6	2.5	-4.7	-1.4	0.8
CC1CN(Cc2cc(=O)n3ccsc3n2)CC(C)O1 (configuration not stated)	-11.1	40.1*	-1.1	-0.1	0.4
CCCCN1C(=O)C(=O)N(CC(=O)Nc2cc(Cl)ccc2OC)C1=O	9.1	1.4	23.8*	-16.9	3.3
COc1ccc(C)cc1NS(=O)(=O)c1ccc(NS(=O)(=O)c2ccc(NC(C)=O)cc2)cc1	1.2	10.4	22.4*	-1.7	0.1
CSc1nc(-c2ccc(Cl)cc2)c(C#N)c(=O)n1C	-14.8	-0.6	20.1*	-10.0	1.8
SMILES	TAAR1 antagonist	TAAR1 ag	CHRM4 PAM	CHRM4 antagonist	M4 ag
CC(=O)N1CCN=C1SCc1c(F)cccc1Cl	-27.6	1.0	20.2*	-13.1	1.9
O=C(NCCc1ccccc1)C(=O)NC1CCCCC1	-9.2	7.4	3.6	0.8	0.4
NC(=O)N/N=C/c1c(F)cccc1F	-10.8	1.8	23.0*	-2.4	0.7
CCOC(=O)C1CCCN(C2CC(=O)N(c3cccc(C(F)(F)F)c3)C2=O)C1 (configuration not stated)	43.9	43.1*	-0.2	0.9	1.6
C[C@@H](C(=O)NCc1ccccn1)[C@H]1C[C@]1(C)[C@H](NC(=O)OCc1ccccc1)c1ccccc1	49.1*	15.6	-9.7	9.1	10.7
Cc1cccc(Nc2nc(NCC3CCCO3)nc(N)c2[N+](=O)[O-])c1 (configuration not stated)	-17.5	2.4	23.5*	15.1	2.2
CN=C(Nc1ccc(Br)cc1)SC1CC(=O)N(c2ccc(OC)cc2)C1=O (configuration not stated)	28.1	8.3	-3.8	-8.2	9.5
CN(C)CCNc1ncnc2c1ncn2[C@H]1CN(Cc2cccs2)C[C@@H](CO)O1	-4.5	1.2	0.0	-1.6	0.0
CCOCCCNC(=O)C(c1ccc(OC)cc1)N(Cc1ccc2c(c1)OCO2)C(=O)c1ccccn1 (configuration not stated)	-4.1	6.2	-4.5	1.9	6.0
CC(C)(C)C(=O)Nc1nc2c(c(=O)[nH]1)CCCC2	10.8	2.5	20.6*	-2.0	2.2
O=C(Cc1ccc(NC2=NC3CS(=O)(=O)CC3S2)cc1)NCc1ccccc1Cl (configuration not stated)	-12.0	3.3	16.4*	-28.6	0.1
N=C(N)c1ccc(OCCCCCOc2ccc(C(=N)N)cc2)cc1	7.2	-0.1	-14.2	30.7*	0.0
O=C(Nc1nc2ccc(S(=O)(=O)N3CCCCC3)cc2s1)C1CCCO1 (configuration not stated)	1.2	5.3	33.5*	11.9	2.5
COc1ccccc1NC(=O)c1cc2c(=O)n(C)c3ccccc3c2n1C	35.7	6.5	-22.4	53.7*	9.6
CSc1nsc(SC)c1C(=O)N1CCN(S(=O)(=O)c2ccc(C)cc2)C1C (configuration not stated)	46.8	8.6	-10.9	-3.4	11.9
COC(=O)[C@]12CCCCC=C1N(CCc1ccc(OC)c(OC)c1)C(=O)[C@H](CC(=O)NCc1cccc3ccccc13)C2	43.2	5.1	-6.5	-1.0	23.1
CCOC(=O)C(NCc1ccc2c(c1)OCO2)(NC(=O)CC)C(F)(F)F (configuration not stated)	-8.3	3.9	13.2	-2.3	1.3
COC(=O)[C@@]1(Cc2ccc(F)cc2)[C@H]2c3cc(C(=O)N(C)C)n(CCc4c[nH]c5ccc(O)cc45)c3C[C@H]2CN1C(=O)c1ccccc1	10.5	3.0	1.7	-6.6	4.7
COCCOC(=O)N1CCCCC1c1cc(C(=O)NCc2ccc(Cl)c(Cl)c2)no1 (configuration not stated)	-6.1	2.1	-5.3	-5.0	6.9
CN(CCc1ccccn1)C(=S)Nc1ccc(Cl)c(Cl)c1	0.2	30.6	0.8	-5.9	7.7
CCCCCC[n+]1ccccc1/C=C/c1ccc(N(C)C)cc1	70.1*	30.0	-17.1	49.4*	32.5*
Cc1cccc(-c2nc(CSc3nc4c(c(=O)[nH]3)CCC4)c(C)o2)c1	-55.8	-1.8	20.0*	-21.6	-1.5
COC(=O)c1cc2c(c3c4ccccc4n(S(=O)(=O)c4ccc(OC)cc4)c13)C(=O)N(C)C2	-17.8	-0.1	nt	nt	nt
COc1ccccc1CNC(=O)c1cccc(S(=O)(=O)N2CCN(C)CC2)c1	-8.1	1.1	-2.5	-10.4	16.3
COc1ccc(NC(=O)COc2ccccc2)c(OC)c1	-0.3	8.7	-0.4	-5.9	0.5
Cc1ccc(NS(=O)(=O)c2ccc3c(c2)CC(=O)N3)cc1C	-29.4	7.7	4.4	-0.1	2.3

Screens from PubChem.
